# Active and inactive are the calls of the source. No cut-off for these calls is given here. Square brackets hold non-standard residues; d marks the D form. Peptide text beside a SMILES is read from it. ξ: configuration not given here. Oic(3aξ,7aξ) = O=C(O)[C@@H]1CC2CCCCC2N1; Tic = O=C(O)[C@@H]1Cc2ccccc2CN1; Aun = NCCCCCCCCCCC(=O)O
# Columns and labels:
# [1] = biological target: T1, B2 bradykinin receptor (Homo sapiens) (UniProt P30411); test: Binding affinity towards human cloned B2 receptor was determined using [3H]BK as radioligand; Inactive
# T1 sequence (whole entry): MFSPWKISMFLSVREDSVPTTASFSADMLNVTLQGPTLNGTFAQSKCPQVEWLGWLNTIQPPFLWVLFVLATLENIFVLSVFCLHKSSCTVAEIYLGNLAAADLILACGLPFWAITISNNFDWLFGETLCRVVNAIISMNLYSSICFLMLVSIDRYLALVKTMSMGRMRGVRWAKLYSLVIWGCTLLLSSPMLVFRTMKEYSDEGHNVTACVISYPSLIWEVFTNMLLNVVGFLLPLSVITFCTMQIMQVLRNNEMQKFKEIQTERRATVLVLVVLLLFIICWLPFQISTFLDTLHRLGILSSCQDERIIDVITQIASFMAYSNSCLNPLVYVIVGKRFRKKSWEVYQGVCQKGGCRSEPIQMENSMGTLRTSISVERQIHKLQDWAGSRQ
# [2] = biological target: T2, B1 bradykinin receptor (Homo sapiens) (UniProt P46663); test: Binding affinity towards human cloned B1 receptor was determined using [3H][des-Arg10-Leu9]-kallidin as radioligand; No significant affinity at 10 uM
# T2 sequence (whole entry): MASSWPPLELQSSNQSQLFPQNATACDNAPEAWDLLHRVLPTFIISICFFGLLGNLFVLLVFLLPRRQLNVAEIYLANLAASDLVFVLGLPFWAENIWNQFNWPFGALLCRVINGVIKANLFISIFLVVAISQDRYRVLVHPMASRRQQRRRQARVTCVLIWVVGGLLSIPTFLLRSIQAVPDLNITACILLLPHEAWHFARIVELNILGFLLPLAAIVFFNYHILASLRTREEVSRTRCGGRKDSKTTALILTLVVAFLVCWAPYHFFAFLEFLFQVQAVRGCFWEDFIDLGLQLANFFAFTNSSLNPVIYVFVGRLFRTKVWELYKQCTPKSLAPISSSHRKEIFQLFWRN
# [3] = organism: Rattus norvegicus; test: Compound was tested for antagonist activity on rat ileum longitudinal smooth muscle; format: functional; conditions: read-out: pA2 (converted)
# [4] = biological target: T3, B2 bradykinin receptor (Homo sapiens, UniProt P30411); test: Binding affinity towards human cloned B2 receptor was determined using [3H]BK as radioligand
# T3 sequence (P30411 whole entry): T1 sequence (whole entry)
# [5] = biological target: T4, B1 bradykinin receptor (Homo sapiens, UniProt P46663); test: Binding affinity towards human cloned B1 receptor was determined using [3H][des-Arg10-Leu9]-kallidin as radioligand
# T4 sequence (P46663 whole entry): T2 sequence (whole entry)
# [6] = organism: Homo sapiens; test: Competitive inhibition of the contraction of the human umbilical vein induced by the potent B1 receptor agonist [des-Arg10]-kallidin; format: functional; conditions: read-out: pA2 (converted)
# In short: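 Human umbilical vein rings (3-4 mm) incubated overnight at 37 °C in Krebs (B1 induction), then set in organ baths at 37 °C, 95% O2/5% CO2, stretched to 1 g. Antagonist or vehicle 15 min before [des-Arg10]-kallidin concentration-response curve (one per ring), expressed as % of 1 µM U46619 maximal contraction.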
# [7] = biological target: T2, B1 bradykinin receptor (Homo sapiens); test: Binding affinity towards human cloned B1 receptor was determined using [3H][des-Arg10-Leu9]-kallidin as radioligand; No significant affinity at 10E-5 M
Compound,NA [1],NS [2],other results
C[C@H](N)C(=O)N[C@@H](CCCN=C(N)N)C(=O)N1CCC2(CC1)C(=O)N(CC(=O)N[C@@H](CO)C(=O)N[C@@H]1CSc3ccccc3N(CC(=O)O)C1=O)CN2CCc1ccccc1,inactive,inactive,–
N=C(N)NCCCC(NC(=O)C1CCNCC1)C(=O)N1CCC2(CC1)C(=O)N(CC(=O)NC(CO)C(=O)N[C@@H]1CSc3ccccc3N(CC(=O)O)C1=O)CN2CCc1ccccc1 (stereo partly specified),inactive,inactive,–
"NC(N)=NCCC[C@H](NC(=O)[C@@H](N)CCCN=C(N)N)C(=O)NCCCCCCCCCCC(=O)N[C@@H](CO)C(=O)N1Cc2ccccc2C[C@H]1C(=O)N1C2CCCCC2C[C@H]1C(=O)O (stereo partly specified) (H-RR[Aun]S[Tic][Oic(3aξ,7aξ)]-OH)",–,–,Kb [3]: 79.4 nM
NCCCC[C@H](N)C(=O)N[C@@H](CCCN=C(N)N)C(=O)N1CCC2(CC1)C(=O)N(CC(=O)N[C@@H](CO)C(=O)N[C@@H]1CSc3ccccc3N(CC(=O)O)C1=O)CN2CCc1ccccc1,–,–,Ki [4]: 11900 nM; Ki [5]: 24.1 nM; Kb [6]: 794 nM
NCc1ccc(C(=O)NC(CCCN=C(N)N)C(=O)N2CCC3(CC2)C(=O)N(CC(=O)NC(CO)C(=O)N[C@@H]2CSc4ccccc4N(CC(=O)O)C2=O)CN3CCc2ccccc2)cc1 (stereo partly specified),inactive,inactive,–
C[C@H](NC(=O)[C@@H](N)CCCCN)C(=O)N1CCC2(CC1)C(=O)N(CC(=O)N[C@@H](CO)C(=O)N[C@@H]1CSc3ccccc3N(CC(=O)O)C1=O)CN2CCc1ccccc1,inactive,inactive,–
C[C@@H](O)[C@H](NC(=O)CN1CN(CCc2ccccc2)C2(CCN(C(=O)[C@H](CCCN=C(N)N)NC(=O)[C@@H](N)CCCCN)CC2)C1=O)C(=O)N[C@@H]1CSc2ccccc2N(CC(=O)O)C1=O,inactive,–,–
NCCCC[C@H](N)C(=O)N[C@@H](CCCN=C(N)N)C(=O)N1CCC2(CC1)C(=O)N(CC(=O)N[C@@H](CO)C(=O)N[C@@H]1CSc3ccccc3N(CC(=O)O)C1=O)CN2CCC1Cc2ccccc2C1,inactive,–,NS [7]: inactive
NCCCC[C@H](N)C(=O)N[C@@H](CCCN=C(N)N)C(=O)N1CCC2(CC1)CN(CC(=O)N[C@@H]1CSc3ccccc3N(CC(=O)O)C1=O)C(=O)N2CCc1ccccc1,inactive,–,–
N=C(N)NCCCCC(=O)NC(CCCNC(=N)N)C(=O)N1CCC2(CC1)C(=O)N(CC(=O)NC(CO)C(=O)N[C@@H]1CSc3ccccc3N(CC(=O)O)C1=O)CN2CCc1ccccc1 (stereo partly specified),inactive,inactive,–
C[C@H](NC(=O)CN1CN(CCc2ccccc2)C2(CCN(C(=O)[C@H](CCCN=C(N)N)NC(=O)[C@@H](N)CCCCN)CC2)C1=O)C(=O)N[C@@H]1CSc2ccccc2N(CC(=O)O)C1=O,inactive,–,–
NCCCC[C@H](N)C(=O)N[C@@H](CCCN=C(N)N)C(=O)N1CCC2(CC1)C(=O)N(CC(=O)N[C@@H](CO)C(=O)N[C@@H]1CSc3ccccc3N(CC(=O)O)C1=O)CN2c1ccccc1,inactive,–,NS [7]: inactive

# — ChEMBL document CHEMBL1133747, “A rational approach to the design and synthesis of a new bradykinin B(1) receptor antagonist” (J Med Chem, 2000)
